This is an account of results in ChEMBL document CHEMBL1148336, “3-Aminopyrazole inhibitors of CDK2/cyclin A as antitumor agents. 1. Lead finding” (J Med Chem, 2004).

Molecules are shown by their SMILES. A value given as a limit tells only on which side of the number the result lay.

For data set [1], the species on record is Rattus norvegicus. Put plainly: Metabolic rate for compound was observed in rat hepatocytes. It is filed as ADME, Liver, Hepatocyte. The method in brief:
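Compound at 1 μM was incubated with 10^6 rat hepatocytes in 1 mL Leibovitz's medium at 37 °C with shaking. Samples were taken at 0.5–90 min and quenched in ice-cold acetonitrile. Parent was quantified by LC/MS/MS, with hepatocyte-free controls and reference clearance drugs.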

Data set [2] concerns the target CDC7/DBF4 (Cell division cycle 7-related protein kinase/Activator of S phase kinase) (Homo sapiens, UniProt O00311). Put plainly: Inhibition of CDC7/DBF4 kinase activity. It is filed as protein-complex assay. The method in brief:
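Recombinant CDC7/DBF4 (insect cells), 18 nM, with MCM2 substrate in 50 mM Hepes pH 7.5, 5 mM MgCl2, 1 mM DTT, 3 μM NaVO3. ATP/33P-γ-ATP at 2Km, substrate at 5Km, 1% DMSO, compound 10 to 0.0015 μM in 3-fold steps, 30–90 min at room temperature. SPA bead capture.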

Data set [3] concerns the target Cyclin-dependent kinase 5/CDK5 activator 1 (Homo sapiens, UniProt Q00535). Put plainly: Inhibition of Cyclin-dependent kinase 5-p35nck5a. In kind it is protein-complex assay. A digest of the protocol:
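Recombinant CDK5/p25 expressed in insect cells, used at 4 nM with histone H1 substrate (5Km) and ATP/33P-γ-ATP (2Km). Run in Tris-HCl pH 7.4 buffer with MgCl2 and DTT, 1% DMSO, for 30–90 min at room temperature. 3-fold dilutions from 10 to 0.0015 μM. Product captured on streptavidin SPA beads and counted.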

The target in data set [4] is Inhibitor of nuclear factor kappa-B kinase subunit beta (Homo sapiens, UniProt O14920). Put plainly: Inhibition of I-kappa-B-kinase beta activity. The method in brief: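 ATP/33P-γ-ATP 2Km, substrate 5Km, 1% DMSO, 10–0.0015 μM compound, 30–90 min at room temperature. SPA detection.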
The target of data set [5] is Insulin-like growth factor 1 receptor (Homo sapiens, UniProt P08069). Put plainly: Inhibition of Insulin-like growth factor I receptor. A digest of the protocol: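 IGF1R (6 nM, insect-cell recombinant) phosphorylating IRStide in 50 mM Hepes pH 7.5, 3 mM MnCl2, 1 mM DTT, 3 μM NaVO3. 33P-ATP mix at 2Km, substrate 5Km, 1% DMSO. Compound in 3-fold series from 10 μM, 30–90 min at room temperature. SPA counting.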

In data set [6] the target is Protein kinase C beta type (Homo sapiens, UniProt P05771). Put plainly: Inhibition of Protein kinase C beta. The method in brief:
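PKCβ was commercially sourced. It was used at 0.7–100 nM enzyme with substrate at 5Km and ATP/33P-γ-ATP at 2Km, 1% DMSO, and compound in 3-fold steps from 10 to 0.0015 μM, for 30–90 min at room temperature. Phosphorylated product was separated and counted. Four-parameter logistic IC50, mean of at least two experiments.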

In data set [7] the target is Serine/threonine-protein kinase Chk1 (Homo sapiens, UniProt O14757). Put plainly: Inhibition of Serine/threonine-protein kinase Chk1. A digest of the protocol: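 ATP/33P-γ-ATP 2Km, substrate 5Km, 1% DMSO, compound 10–0.0015 μM, 30–90 min at room temperature. SPA.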
In data set [8] the target is Inhibitor of nuclear factor kappa-B kinase subunit epsilon (Homo sapiens, UniProt Q14164). Nature of the data set: Inhibition of IKKi (IKK epsilon) kinase activity. A digest of the protocol:
(§1)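 Radiometric kinase assay. Enzyme (0.7–100 nM) and substrate (5Km) incubated with ATP/33P-γ-ATP (2Km) and compound serially diluted 3-fold from 10 to 0.0015 μM, 1% DMSO, 30–90 min at room temperature. Product separated by SPA, Dowex or phosphocellulose filter, then counted.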

The target in data set [9] is Tyrosine-protein kinase ZAP-70 (Homo sapiens, UniProt P43403). Put plainly: Inhibition of Zeta-chain (TCR) associated protein kinase 70 kDa (ZAP70). A digest of the protocol: as §1
In data set [10] the target is Serine/threonine-protein kinase PAK 4 (Homo sapiens, UniProt O96013). Nature of the data set: Inhibition of PAK4 kinase. A digest of the protocol:
as §1

The target of data set [11] is High affinity nerve growth factor receptor (Homo sapiens, UniProt P04629). Nature of the data set: Inhibition of Trk A kinase activity. The method in brief: as §1
In data set [12] the target is Hepatocyte growth factor receptor (Homo sapiens, UniProt P08581). Nature of the data set: Inhibition of MET kinase activity. The method in brief:
as §1

Sequence of CDC7/DBF4 (Cell division cycle 7-related protein kinase/Activator of S phase kinase) (Q9UBU7 whole entry): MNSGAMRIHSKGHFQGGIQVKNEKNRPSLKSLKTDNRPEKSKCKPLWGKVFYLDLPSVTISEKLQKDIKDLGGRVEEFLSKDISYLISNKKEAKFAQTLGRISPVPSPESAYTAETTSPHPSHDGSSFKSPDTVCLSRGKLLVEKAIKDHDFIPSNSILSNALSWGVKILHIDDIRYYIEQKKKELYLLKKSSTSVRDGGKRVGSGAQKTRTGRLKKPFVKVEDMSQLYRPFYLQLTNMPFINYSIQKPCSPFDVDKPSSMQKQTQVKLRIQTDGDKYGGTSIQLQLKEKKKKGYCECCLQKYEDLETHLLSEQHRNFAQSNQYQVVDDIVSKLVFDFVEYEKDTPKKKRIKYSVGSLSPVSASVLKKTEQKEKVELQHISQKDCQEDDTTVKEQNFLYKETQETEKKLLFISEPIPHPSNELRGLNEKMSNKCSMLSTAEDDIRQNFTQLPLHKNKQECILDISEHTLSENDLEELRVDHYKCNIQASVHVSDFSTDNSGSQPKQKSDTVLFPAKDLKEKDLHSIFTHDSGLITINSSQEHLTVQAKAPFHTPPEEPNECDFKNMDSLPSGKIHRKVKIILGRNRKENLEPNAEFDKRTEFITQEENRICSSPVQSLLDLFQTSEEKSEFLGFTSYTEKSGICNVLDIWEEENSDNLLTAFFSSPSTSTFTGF
Sequence of CDC7/DBF4 (Cell division cycle 7-related protein kinase/Activator of S phase kinase) (O00311 whole entry): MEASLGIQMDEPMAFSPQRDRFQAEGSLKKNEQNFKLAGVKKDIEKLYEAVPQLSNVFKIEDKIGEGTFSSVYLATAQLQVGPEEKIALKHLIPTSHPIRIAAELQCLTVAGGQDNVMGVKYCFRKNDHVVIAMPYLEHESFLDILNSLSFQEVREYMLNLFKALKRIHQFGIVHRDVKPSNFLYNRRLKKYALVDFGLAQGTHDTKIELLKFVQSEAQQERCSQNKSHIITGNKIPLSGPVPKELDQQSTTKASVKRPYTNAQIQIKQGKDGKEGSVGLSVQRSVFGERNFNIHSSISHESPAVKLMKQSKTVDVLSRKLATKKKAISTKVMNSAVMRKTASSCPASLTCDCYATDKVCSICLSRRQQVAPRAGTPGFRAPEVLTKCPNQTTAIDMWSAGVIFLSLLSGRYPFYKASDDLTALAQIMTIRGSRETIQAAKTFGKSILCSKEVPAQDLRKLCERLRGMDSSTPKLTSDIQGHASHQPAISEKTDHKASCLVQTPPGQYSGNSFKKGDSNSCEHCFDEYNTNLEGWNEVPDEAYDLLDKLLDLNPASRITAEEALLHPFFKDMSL
Sequence of Serine/threonine-protein kinase PAK 4 (O96013 whole entry): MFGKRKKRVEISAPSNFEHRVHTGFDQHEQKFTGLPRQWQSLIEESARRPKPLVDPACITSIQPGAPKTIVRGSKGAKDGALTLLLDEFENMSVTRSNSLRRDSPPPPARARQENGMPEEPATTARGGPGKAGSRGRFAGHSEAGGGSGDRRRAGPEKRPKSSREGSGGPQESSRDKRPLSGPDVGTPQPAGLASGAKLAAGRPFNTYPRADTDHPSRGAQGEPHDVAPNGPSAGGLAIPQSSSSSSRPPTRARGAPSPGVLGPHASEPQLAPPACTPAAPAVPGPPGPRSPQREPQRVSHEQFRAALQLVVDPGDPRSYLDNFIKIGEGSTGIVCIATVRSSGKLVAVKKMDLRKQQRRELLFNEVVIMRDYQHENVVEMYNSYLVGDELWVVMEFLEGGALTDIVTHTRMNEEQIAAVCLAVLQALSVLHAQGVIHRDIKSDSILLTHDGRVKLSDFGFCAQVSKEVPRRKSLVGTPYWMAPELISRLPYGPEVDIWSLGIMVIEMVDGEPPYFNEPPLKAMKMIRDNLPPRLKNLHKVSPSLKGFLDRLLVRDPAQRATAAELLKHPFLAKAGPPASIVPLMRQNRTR
Sequence of Inhibitor of nuclear factor kappa-B kinase subunit epsilon (Q14164 whole entry): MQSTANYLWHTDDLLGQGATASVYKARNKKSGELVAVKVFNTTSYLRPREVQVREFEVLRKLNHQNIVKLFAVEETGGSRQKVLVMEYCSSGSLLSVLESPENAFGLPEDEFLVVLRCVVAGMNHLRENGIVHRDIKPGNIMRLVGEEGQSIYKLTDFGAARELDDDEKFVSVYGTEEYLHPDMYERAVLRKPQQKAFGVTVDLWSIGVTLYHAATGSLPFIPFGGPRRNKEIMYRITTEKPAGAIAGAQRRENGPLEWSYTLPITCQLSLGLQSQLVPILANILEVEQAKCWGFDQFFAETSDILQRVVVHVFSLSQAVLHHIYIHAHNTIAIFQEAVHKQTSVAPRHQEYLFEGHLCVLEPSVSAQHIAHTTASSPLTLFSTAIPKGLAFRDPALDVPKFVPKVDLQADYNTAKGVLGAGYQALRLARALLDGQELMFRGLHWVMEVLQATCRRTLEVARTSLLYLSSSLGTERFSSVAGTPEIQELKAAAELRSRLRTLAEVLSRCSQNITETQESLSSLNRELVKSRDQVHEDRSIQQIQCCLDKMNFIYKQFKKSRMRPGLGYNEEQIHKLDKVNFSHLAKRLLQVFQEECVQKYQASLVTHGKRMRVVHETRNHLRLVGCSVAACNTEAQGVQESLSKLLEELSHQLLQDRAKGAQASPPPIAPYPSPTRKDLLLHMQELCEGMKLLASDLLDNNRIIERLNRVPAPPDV
Sequence of Cyclin-dependent kinase 5/CDK5 activator 1 (Q00535 whole entry): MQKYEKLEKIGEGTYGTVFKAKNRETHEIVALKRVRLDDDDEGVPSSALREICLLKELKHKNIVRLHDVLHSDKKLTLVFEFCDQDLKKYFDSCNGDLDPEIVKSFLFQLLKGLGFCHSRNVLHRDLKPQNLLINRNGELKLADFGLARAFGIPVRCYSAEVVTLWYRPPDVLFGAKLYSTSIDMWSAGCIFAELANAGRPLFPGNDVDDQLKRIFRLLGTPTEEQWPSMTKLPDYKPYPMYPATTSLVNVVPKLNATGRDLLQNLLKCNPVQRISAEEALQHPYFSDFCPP
Sequence of Cyclin-dependent kinase 5/CDK5 activator 1 (Q15078 whole entry, further chain): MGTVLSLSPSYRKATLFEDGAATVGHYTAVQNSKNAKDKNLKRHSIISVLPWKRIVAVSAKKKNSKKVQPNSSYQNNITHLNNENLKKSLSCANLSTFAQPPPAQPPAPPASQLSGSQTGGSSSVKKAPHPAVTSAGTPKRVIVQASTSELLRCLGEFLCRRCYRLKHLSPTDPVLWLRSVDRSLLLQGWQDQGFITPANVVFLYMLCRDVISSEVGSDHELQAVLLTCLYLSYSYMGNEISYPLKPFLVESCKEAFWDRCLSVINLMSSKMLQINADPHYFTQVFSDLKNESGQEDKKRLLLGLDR
Sequence of Hepatocyte growth factor receptor (P08581 whole entry): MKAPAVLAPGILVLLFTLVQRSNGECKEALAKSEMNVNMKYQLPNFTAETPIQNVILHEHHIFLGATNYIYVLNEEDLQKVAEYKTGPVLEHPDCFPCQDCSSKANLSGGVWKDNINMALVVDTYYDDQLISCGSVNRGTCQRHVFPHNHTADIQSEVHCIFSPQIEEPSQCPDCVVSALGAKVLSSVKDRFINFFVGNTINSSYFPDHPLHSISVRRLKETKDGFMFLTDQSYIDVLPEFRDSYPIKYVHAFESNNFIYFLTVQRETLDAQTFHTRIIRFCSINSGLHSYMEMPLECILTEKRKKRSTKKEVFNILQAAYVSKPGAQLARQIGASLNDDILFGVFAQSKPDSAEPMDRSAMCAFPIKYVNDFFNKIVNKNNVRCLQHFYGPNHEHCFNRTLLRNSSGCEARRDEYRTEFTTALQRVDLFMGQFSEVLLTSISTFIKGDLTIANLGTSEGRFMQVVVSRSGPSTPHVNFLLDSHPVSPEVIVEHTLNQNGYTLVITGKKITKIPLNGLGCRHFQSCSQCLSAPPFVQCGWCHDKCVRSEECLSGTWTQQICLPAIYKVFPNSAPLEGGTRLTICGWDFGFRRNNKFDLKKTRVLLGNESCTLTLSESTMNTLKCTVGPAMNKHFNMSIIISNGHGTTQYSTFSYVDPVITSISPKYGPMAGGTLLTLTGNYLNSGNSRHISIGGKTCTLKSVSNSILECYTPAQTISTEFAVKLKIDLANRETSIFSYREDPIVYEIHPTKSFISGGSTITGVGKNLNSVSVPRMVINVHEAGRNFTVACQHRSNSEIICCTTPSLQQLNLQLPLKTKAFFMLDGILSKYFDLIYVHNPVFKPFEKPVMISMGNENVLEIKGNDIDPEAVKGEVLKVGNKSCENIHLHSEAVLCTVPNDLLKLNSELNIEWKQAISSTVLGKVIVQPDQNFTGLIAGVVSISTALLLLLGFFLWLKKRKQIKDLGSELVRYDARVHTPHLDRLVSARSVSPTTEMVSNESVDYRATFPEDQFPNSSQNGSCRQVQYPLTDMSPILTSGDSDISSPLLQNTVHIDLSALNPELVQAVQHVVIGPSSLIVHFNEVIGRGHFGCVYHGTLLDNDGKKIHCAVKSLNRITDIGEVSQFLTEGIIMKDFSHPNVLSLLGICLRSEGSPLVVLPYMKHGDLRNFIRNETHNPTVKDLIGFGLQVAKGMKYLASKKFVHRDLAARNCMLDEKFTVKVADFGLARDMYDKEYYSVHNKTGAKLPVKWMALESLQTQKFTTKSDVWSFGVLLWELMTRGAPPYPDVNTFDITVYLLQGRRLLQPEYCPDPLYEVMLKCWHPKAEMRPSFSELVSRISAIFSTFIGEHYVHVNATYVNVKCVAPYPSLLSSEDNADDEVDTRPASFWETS
Sequence of Serine/threonine-protein kinase Chk1 (O14757 whole entry): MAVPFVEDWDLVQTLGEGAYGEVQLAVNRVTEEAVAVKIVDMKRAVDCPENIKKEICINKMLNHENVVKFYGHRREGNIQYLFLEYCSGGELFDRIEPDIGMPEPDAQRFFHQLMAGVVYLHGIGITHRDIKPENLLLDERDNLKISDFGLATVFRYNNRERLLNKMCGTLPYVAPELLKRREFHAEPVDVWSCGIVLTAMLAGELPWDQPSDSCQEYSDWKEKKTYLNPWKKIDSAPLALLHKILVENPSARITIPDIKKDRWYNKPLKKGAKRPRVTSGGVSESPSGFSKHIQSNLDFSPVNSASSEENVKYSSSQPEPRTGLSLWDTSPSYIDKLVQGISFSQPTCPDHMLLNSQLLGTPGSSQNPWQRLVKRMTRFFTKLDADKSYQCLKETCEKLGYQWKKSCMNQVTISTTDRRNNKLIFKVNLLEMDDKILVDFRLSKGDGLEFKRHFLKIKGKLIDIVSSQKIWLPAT

Compound `O=C(Cc1ccc2ccccc2c1)Nc1cc(C2CC2)n[nH]1` showed a Metabolic rate in data set [1] of 27.8 mL/min/kg. Also, the IC50 (as a rule, the concentration at which inhibition is half-maximal) in data set [2] is above 10 µM; in data set [3], 0.114 µM; in data set [4] it was above 10 µM; in data set [5], above 10 µM; in [6], above 10 µM; in data set [7], above 10 µM. Besides, the IC50 in [8], in data set [9], in data set [10], in [11] and in data set [12] was above 10 µM throughout.
